Measured values taken from ChEMBL document CHEMBL4371064, “Erythrofordins D and E, two new cassaine-type diterpenes from Erythrophleum suaveolens” (2019).

How the values were obtained:
Assay type in all cases: functional
[1] = test system: OVCAR-5; assay: Growth inhibition of human OVCAR5 cells incubated for 48 hrs by sulforhodamine B assay; conditions: OVCAR-5, 48 h
Summary of the method: (§1)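 Run in the NCI-60 human tumour cell line panel with dose-response testing. GI50 was determined for each cell line from its dose-response data.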

[2] = test system: SNB-19; assay: Growth inhibition of human SNB19 cells incubated for 48 hrs by sulforhodamine B assay; conditions: SNB-19, 48 h; summary of the method: as §1
[3] = test system: DU-145; assay: Growth inhibition of human DU145 cells incubated for 48 hrs by sulforhodamine B assay; conditions: DU-145, 48 h; summary of the method: as §1
[4] = test system: OVCAR-3; assay: Growth inhibition of human OVCAR3 cells incubated for 48 hrs by sulforhodamine B assay; conditions: OVCAR-3, 48 h; summary of the method: as §1
[5] = test system: SF-295; assay: Growth inhibition of human SF295 cells incubated for 48 hrs by sulforhodamine B assay; conditions: SF-295, 48 h; summary of the method: as §1
[6] = test system: K562; assay: Growth inhibition of human K562 cells incubated for 48 hrs by sulforhodamine B assay; conditions: K562, 48 h; summary of the method: as §1
[7] = test system: UACC-62; assay: Growth inhibition of human UACC62 cells incubated for 48 hrs by sulforhodamine B assay; conditions: UACC-62, 48 h
Summary of the method: (§2)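 Tested in the NCI 60-human-tumour-cell-line screen using the five-dose format. GI₅₀ was derived from each cell line's dose-response. TGI and LC₅₀ were derived from the same dose-response data.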

[8] = test system: SN12C; assay: Growth inhibition of human SN12C cells incubated for 48 hrs by sulforhodamine B assay; summary of the method: as §1
[9] = test system: MCF7; assay: Growth inhibition of human MCF7 cells incubated for 48 hrs by sulforhodamine B assay; conditions: MCF7, 48 h; summary of the method: as §1
[10] = test system: NCI-H522; assay: Growth inhibition of human NCI-H522 cells incubated for 48 hrs by sulforhodamine B assay; conditions: NCI-H522, 48 h; summary of the method: as §1
[11] = test system: UO-31; assay: Growth inhibition of human UO31 cells incubated for 48 hrs by sulforhodamine B assay; conditions: UO-31, 48 h; summary of the method: as §2
[12] = test system: HT-29; assay: Growth inhibition of human HT-29 cells incubated for 48 hrs by sulforhodamine B assay; conditions: HT-29, 48 h; summary of the method: as §1
[13] = test system: HOP-92; assay: Growth inhibition of human HOP92 cells incubated for 48 hrs by sulforhodamine B assay; conditions: HOP-92, 48 h; summary of the method: as §1
[14] = test system: MDA-MB-468; assay: Growth inhibition of human MDA-MB-468 cells incubated for 48 hrs by sulforhodamine B assay; conditions: MDA-MB-468, 48 h; summary of the method: as §1
[15] = test system: MOLT-4; assay: Growth inhibition of human MOLT4 cells incubated for 48 hrs by sulforhodamine B assay; conditions: MOLT-4, 48 h; summary of the method: as §1
[16] = test system: CCRF-CEM; assay: Growth inhibition of human CCRF-CEM cells incubated for 48 hrs by sulforhodamine B assay; summary of the method: as §1
[17] = test system: PC-3; assay: Growth inhibition of human PC3 cells incubated for 48 hrs by sulforhodamine B assay; conditions: PC-3, 48 h; summary of the method: as §1
[18] = test system: SW-620; assay: Growth inhibition of human SW620 cells incubated for 48 hrs by sulforhodamine B assay; conditions: SW-620, 48 h; summary of the method: as §2
[19] = test system: M14; assay: Growth inhibition of human M14 cells incubated for 48 hrs by sulforhodamine B assay; conditions: M14, 48 h; summary of the method: as §1
[20] = test system: COLO 205; assay: Growth inhibition of human COLO205 cells incubated for 48 hrs by sulforhodamine B assay; conditions: COLO 205, 48 h; summary of the method: as §1
[21] = test system: SNB-75; assay: Growth inhibition of human SNB75 cells incubated for 48 hrs by sulforhodamine B assay; conditions: SNB-75, 48 h; summary of the method: as §1
[22] = test system: RXF 393; assay: Growth inhibition of human RXF393 cells incubated for 48 hrs by sulforhodamine B assay; conditions: RXF 393, 48 h; summary of the method: as §1
[23] = test system: NCI/ADR-RES; assay: Growth inhibition of human NCI/ADR-RES cells incubated for 48 hrs by sulforhodamine B assay; summary of the method: as §1
[24] = test system: NCI-H460; assay: Growth inhibition of human NCI-H460 cells incubated for 48 hrs by sulforhodamine B assay; conditions: NCI-H460, 48 h; summary of the method: as §1
[25] = test system: NCI-H322M; assay: Growth inhibition of human NCI-H322M cells incubated for 48 hrs by sulforhodamine B assay; summary of the method: as §1
[26] = test system: HL-60(TB); assay: Growth inhibition of human HL-60(TB) cells incubated for 48 hrs by sulforhodamine B assay; conditions: HL-60, 48 h
Summary of the method: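 Run within the NCI-60 human tumour cell line panel as a dose-response screen. For each cell line the readouts are GI50, TGI and LC50. Per-line log values also feed a mean-graph analysis, in which the arithmetic mean of the log values across all lines is subtracted from each line's log value.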

[27] = test system: T47D; assay: Growth inhibition of human T47D cells incubated for 48 hrs by sulforhodamine B assay; summary of the method: as §2
[28] = test system: MDA-MB-435; assay: Growth inhibition of human MDA-MB-435 cells incubated for 48 hrs by sulforhodamine B assay; conditions: MDA-MB-435, 48 h; summary of the method: as §1
[29] = test system: HOP-62; assay: Growth inhibition of human HOP62 cells incubated for 48 hrs by sulforhodamine B assay; conditions: HOP-62, 48 h; summary of the method: as §1
[30] = test system: BT-549; assay: Growth inhibition of human BT549 cells incubated for 48 hrs by sulforhodamine B assay; conditions: BT-549, 48 h; summary of the method: as §1
[31] = read-out: pLC50 (the source's name) (converted)

Compound: COC(=O)/C=C1\CC[C@H]2[C@@H](CC(=O)[C@H]3C(C)(C)[C@@H](O)CC[C@]23C)[C@H]1C
- GI50 [1]: 5.89 µM
- LC50 [1]: > 34.7 µM
- TGI ([1]; read-out: pTGI (converted)): 17.4 µM
- GI50 [2]: 9.33 µM
- LC50 [2]: > 34.7 µM
- TGI ([2]; read-out: pTGI (converted)): > 34.7 µM
- GI50 [3]: 0.776 µM
- LC50 (concentration killing 50% of cells) [3]: 4.79 µM
- TGI ([3]; read-out: pTGI (converted)): 1.74 µM
- GI50 [4]: 1.32 µM
- LC50 [4]: 21.4 µM
- TGI ([4]; read-out: pTGI (converted)): 4.9 µM
- GI50 [5]: 1.45 µM
- LC50 [5]: > 34.7 µM
- TGI ([5]; read-out: pTGI (converted)): 7.59 µM
- GI50 [6]: 5.13 µM
- LC50 [6]: > 34.7 µM
- TGI ([6]; read-out: pTGI (converted)): 28.8 µM
- GI50 [7]: 5.62 µM
- LC50 [7]: > 34.7 µM
- TGI ([7]; read-out: pTGI (converted)): 16.6 µM
- GI50 [8]: 1.1 µM
- LC50 [8]: > 34.7 µM
- TGI ([8]; read-out: pTGI (converted)): 5.89 µM
- GI50 [9]: 1.62 µM
- CC50 [9, 31]: > 34.7 µM
- TGI ([9]; read-out: pTGI): > 34.7 µM
- GI50 [10]: 0.741 µM
- LC50 [10]: 27.5 µM
- TGI ([10]; read-out: pTGI (converted)): 2.29 µM
- GI50 [11]: 1.05 µM
- LC50 [11]: 16.2 µM
- TGI ([11]; read-out: pTGI (converted)): 5.01 µM
- GI50 [12]: 2.24 µM
- CC50 [12, 31]: > 34.7 µM
- TGI ([12]; read-out: pTGI (converted)): 10.7 µM
- GI50 [13]: 5.75 µM
- LC50 [13]: > 34.7 µM
- TGI ([13]; read-out: pTGI (converted)): 23.4 µM
- GI50 [14]: 10 µM
- CC50 [14, 31]: > 34.7 µM
- TGI ([14]; read-out: pTGI (converted)): > 34.7 µM
- GI50 [15]: 0.813 µM
- LC50 [15]: > 34.7 µM
- TGI ([15]; read-out: pTGI (converted)): 2.14 µM
- GI50 [16]: 1.15 µM
- LC50 [16]: > 34.7 µM
- TGI ([16]; read-out: pTGI (converted)): 7.59 µM
- GI50 [17]: 3.16 µM
- CC50 [17, 31]: > 34.7 µM
- TGI ([17]; read-out: pTGI (converted)): 15.8 µM
- GI50 [18]: 1.74 µM
- LC50 [18]: > 34.7 µM
- TGI ([18]; read-out: pTGI (converted)): 10 µM
- GI50 [19]: 10 µM
- LC50 [19]: > 34.7 µM
- TGI ([19]; read-out: pTGI (converted)): > 34.7 µM
- GI50 [20]: 10.5 µM
- LC50 [20]: > 34.7 µM
- TGI ([20]; read-out: pTGI (converted)): > 34.7 µM
- GI50 [21]: 1.1 µM
- LC50 (concentration killing 50% of cells) [21]: 23.4 µM
- TGI ([21]; read-out: pTGI (converted)): 6.46 µM
- GI50 [22]: 0.933 µM
- CC50 [22, 31]: > 34.7 µM
- TGI ([22]; read-out: pTGI (converted)): 3.31 µM
- GI50 [23]: 1.2 µM
- CC50 [23, 31]: > 34.7 µM
- TGI ([23]; read-out: pTGI (converted)): 6.61 µM
- GI50 [24]: 0.776 µM
- LC50 [24]: 5.13 µM
- TGI ([24]; read-out: pTGI (converted)): 1.74 µM
- GI50 [25]: 1.35 µM
- LC50 [25]: > 34.7 µM
- TGI ([25]; read-out: pTGI (converted)): 9.55 µM
- GI50 [26]: 5.37 µM
- LC50 [26]: > 34.7 µM
- TGI ([26]; read-out: pTGI (converted)): 21.4 µM
- GI50 [27]: 5.37 µM
- LC50 [27]: > 34.7 µM
- TGI ([27]; read-out: pTGI (converted)): 21.9 µM
- GI50 [28]: 8.51 µM
- LC50 [28]: > 34.7 µM
- TGI ([28]; read-out: pTGI (converted)): > 34.7 µM
- GI50 [29]: 1.1 µM
- CC50 [29, 31]: 15.1 µM
- TGI ([29]; read-out: pTGI (converted)): 4.47 µM
- GI50 [30]: 1.26 µM
- LC50 [30]: > 34.7 µM
- TGI ([30]; read-out: pTGI (converted)): 5.5 µM
